Source: ChEMBL document CHEMBL1833894, “The effect of a bromide leaving group on the properties of nitro analogs of the duocarmycins as hypoxia-activated prodrugs and phosphate pre-prodrugs for antitumor therapy” (Bioorg Med Chem, 2011)

Columns and labels:
[1] = system: SiHa; assay: Antitumor activity against human SiHa cells xenografted in CD1-Foxn1nu/nu nude mouse assessed as hypoxic log10 cell kill at 42 umol/kg, iv administered 5 mins after irradiated with gamma-15 Gy measured after 18 hrs; format: functional
In short: (§1)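 Male nude mice bearing subcutaneous SiHa tumours, from 10⁷ cultured cells, randomised at a mean diameter of 8–10 mm. Phosphate given iv in phosphate-buffered saline with 4 equiv sodium bicarbonate, 5 min after whole-body cobalt-60 15 Gy. Tumours excised 18 h later for clonogenic assay (log10 clonogens/g), 5 mice per group. Hypoxic log cell kill = radiation + drug versus radiation alone; ANOVA with Holm-Sidak.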

[2] = system: SiHa; assay: Antitumor activity against human SiHa cells xenografted in CD1-Foxn1nu/nu nude mouse assessed as log10 clonogens/g tumor at 42 umol/kg, iv measured after 18 hrs (reference value: 7.15 +/- 0.01 to 7.62 +/- 0.2 no unit); format: functional
[3] = system: SiHa; assay: Antitumor activity against human SiHa cells xenografted in CD1-Foxn1nu/nu nude mouse assessed as log10 clonogens/g tumor at 42 umol/kg, iv administered 5 mins after irradiated with gamma-15 Gy measured after 18 hrs (reference value: 5.34 +/- 0.04 to 5.73 +/- 0.15 no unit); format: functional
[4] = system: HT-29; assay: Cytotoxicity against human HT29 cells assessed as reduction in cell density compound treated for 4 hrs under oxic condition measured after 5 days by sulforhodamine B assay; format: functional, cell-based
In short: (§2)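 Log-phase monolayers exposed to drug for 4 h under aerobic (20% O₂) or anoxic (<20 ppm O₂) conditions, then stained with sulforhodamine B 5 days later. IC50 interpolated as the concentration cutting cell density to 50% of same-plate controls; mean of 3–6 experiments.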

[5] = system: SiHa; assay: Ratio IC50 for human SiHa cells under oxic condition to IC50 for human SiHa cells under hypoxic condition; format: functional
In short: (§3)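 Oxic IC50 divided by hypoxic IC50 (4 h exposure at 20% O₂ vs <20 ppm O₂, sulforhodamine B read-out 5 days later), taken as means of intraexperiment ratios over 2–6 experiments.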

[6] = system: SiHa; assay: Cytotoxicity against human SiHa cells assessed as reduction in cell density compound treated for 4 hrs under oxic condition measured after 5 days by sulforhodamine B assay; format: functional, cell-based; in short: as §2
[7] = system: HT-29; assay: Cytotoxicity against human HT29 cells assessed as reduction in cell density compound treated for 4 hrs under hypoxic condition measured after 5 days by sulforhodamine B assay; format: functional, cell-based; in short: as §2
[8] = system: SiHa; assay: Cytotoxicity against human SiHa cells assessed as reduction in cell density compound treated for 4 hrs under hypoxic condition measured after 5 days by sulforhodamine B assay; format: functional, cell-based; in short: as §2
[9] = system: HT-29; assay: Ratio IC50 for human HT29 cells under oxic condition to IC50 for human HT29 cells under hypoxic condition; format: functional; in short: as §3
[10] = Aqueous solubility of the compound; format: physicochemical
[11] = system: HT-29; assay: Cytotoxicity against human HT29 cells under oxic condition relative to hypoxic condition; format: functional
In short: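 Log-phase HT29 monolayers exposed to drug for 4 h under aerobic (20% O₂) or anoxic (<20 ppm O₂) conditions, then sulforhodamine B staining 5 days later. IC50 interpolated as the concentration cutting cell density to 50% of same-plate controls. Ratio = IC50(oxic)/IC50(hypoxic), taken as the mean of intraexperiment ratios over 2–6 experiments.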

[12] = system: SK-OV-3; assay: Cytotoxicity against human SKOV3 cells under oxic condition relative to hypoxic condition; format: functional
[13] = system: SiHa; assay: Antitumor activity against human SiHa cells xenografted in CD1-Foxn1nu/nu nude mouse assessed as log10 clonogens/g tumor at 30 umol/kg, iv measured after 18 hrs (reference value: 7.15 +/- 0.01 to 7.62 +/- 0.2 no unit); format: functional
[14] = system: SiHa; assay: Antitumor activity against human SiHa cells xenografted in CD1-Foxn1nu/nu nude mouse assessed as hypoxic log10 cell kill at 30 umol/kg, iv administered 5 mins after irradiated with gamma-15 Gy measured after 18 hrs; format: functional; in short: as §1
[15] = system: SiHa; assay: Antitumor activity against human SiHa cells xenografted in CD1-Foxn1nu/nu nude mouse assessed as log10 clonogens/g tumor at 30 umol/kg, iv administered 5 mins after irradiated with gamma-15 Gy measured after 18 hrs (reference value: 5.34 +/- 0.04 to 5.73 +/- 0.15 no unit); format: functional

Structure (SMILES)	LCK [1]	Activity [2]	Activity [3]	IC50 [4] [nM]	Ratio IC50 [5]	IC50 [6] [nM]	IC50 [7] [nM]	IC50 [8] [nM]	Ratio IC50 [9]	other results
COc1cc2cc(C(=O)N3CC(CBr)c4c3cc([N+](=O)[O-])c3cc(S(=O)(=O)NCCOP(=O)(O)O)ccc43)[nH]c2c(OC)c1OC (configuration not stated)	1.84	6.51	3.62	–	–	–	–	–	–	–
COc1ccc(/C=C/C(=O)N2CC(CBr)c3c2cc([N+](=O)[O-])c2cc(S(=O)(=O)NCCOP(=O)(O)O)ccc32)cc1 (configuration not stated)	0.87	7.07	4.5	–	–	–	–	–	–	–
COc1cc2cc(C(=O)N3CC(CCl)c4c3cc([N+](=O)[O-])c3cc(S(=O)(=O)NCCOP(=O)(O)O)ccc43)[nH]c2c(OC)c1OC (configuration not stated)	0.55	7.29	4.96	–	–	–	–	–	–	–
COc1cc2cc(C(=O)N3CC(CBr)c4c3cc([N+](=O)[O-])c3cc(S(=O)(=O)NCCO)ccc43)[nH]c2c(OC)c1OC (configuration not stated)	–	–	–	12300	10	2610	1350	270	10	–
O=C(c1cc2cc(OCCN3CCOCC3)ccc2[nH]1)N1CC(CBr)c2c1cc([N+](=O)[O-])c1cc(S(=O)(=O)NCCOP(=O)(O)O)ccc21 (configuration not stated)	2.8	6.05	2.6	–	–	–	–	–	–	–
O=C(/C=C/c1ccc(OCCN2CCOCC2)cc1)N1CC(CBr)c2c1cc([N+](=O)[O-])c1cc(S(=O)(=O)NCCO)ccc21 (configuration not stated)	–	–	–	11200	41	2720	80	90	286	–
COc1ccc(/C=C/C(=O)N2CC(CBr)c3c2cc([N+](=O)[O-])c2cc(S(=O)(=O)NCCO)ccc32)cc1 (configuration not stated)	–	–	–	2450	17	1440	< 100	120	>25	–
CN(C)CCOc1ccc2[nH]c(C(=O)N3CC(CCl)c4c3cc([N+](=O)[O-])c3cc(S(=O)(=O)NCCOP(=O)(O)O)ccc43)cc2c1 (configuration not stated)	1.83	6.89	3.9	–	–	–	–	–	–	solubility [10]: > 2000 µM
CN(C)CCOc1ccc2[nH]c(C(=O)N3CC(CCl)c4c3cc([N+](=O)[O-])c3cc(S(N)(=O)=O)ccc43)cc2c1 (configuration not stated)	–	–	–	–	–	–	–	–	–	Ratio [11]: 330; Ratio [12]: 275
O=C(c1cc2cc(OCCN3CCOCC3)ccc2[nH]1)N1CC(CBr)c2c1cc([N+](=O)[O-])c1cc(S(=O)(=O)NCCO)ccc21 (configuration not stated)	–	–	–	22400	43	11700	440	280	52	–
CN(C)CCOc1ccc2[nH]c(C(=O)N3CC(CCl)c4c3cc([N+](=O)[O-])c3cc(S(=O)(=O)NCCO)ccc43)cc2c1 (configuration not stated)	–	–	–	9300	46	2000	90	70	160	–
O=C(/C=C/c1ccc(OCCN2CCOCC2)cc1)N1CC(CBr)c2c1cc([N+](=O)[O-])c1cc(S(=O)(=O)NCCOP(=O)(O)O)ccc21 (configuration not stated)	–	–	–	–	–	–	–	–	–	Activity [13]: 7.01; LCK [14]: 1.56; Activity [15]: 3.78
COc1cc2cc(C(=O)N3CC(CCl)c4c3cc([N+](=O)[O-])c3cc(S(=O)(=O)NCCO)ccc43)[nH]c2c(OC)c1OC (configuration not stated)	–	–	–	28000	16	13000	11000	3500	2.1	–
